# Screens deposited in PubChem by several laboratories.
# This is a sample that favours compounds with a hit; in the whole collection about 1.9% have one here.
# NCF1 inh = inhibitors of human p47phox binding. hit rate 0.53% among 220,000. p47phox/p22phox peptide binding, fluorescence polarization, 2 h. P14598. inhibition, % at 24.7 µM;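 active = inhibition above about 30%, limit read from the data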;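 also: 0% = p47phox with labelled peptide and 100% = labelled peptide alone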
# Dynein cargo inh = blocks dynein driven cargo transport along microtubules; 3617.4 mouse cells, GR-EGFP nuclear translocation imaging; test concentration mostly 20 µM; stimulated with dexamethasone, 1 µM; active compounds read low; z-score, hits read low; hit rate 0.47% among 220,000; AID 1381;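 active = plate z-score of nuclear minus cytoplasmic receptor signal below a set negative limit, without overly bright fluorescence or cell loss, cut at about -3.5 in these data, passing the limit was not always enough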;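 also: z-score of nuclear minus cytoplasmic ring GR-EGFP intensity difference per well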
#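 Also added – dexamethasone, 1.0 µM final · Buffer or medium – tet-free, stripped-serum medium · Schedule – induction 48 h, compound 1 h, agonist 30 min · Detection – formaldehyde fixation, Hoechst nuclear stain, 10x automated fluorescence imaging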
# RAM inhibit = yeast RAM network inhibition | S. cerevisiae dse1pr::URA3 reporter, 5-FOA growth OD615, 2 d; analog-sensitive cbk1-as2 kinase mutant strain | inhibition, % at 50 µM | hit rate 1.8% among 190,000;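 active = inhibition above a set limit, 3 SD over mean compound inhibition, cut at about 8.4% in these data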;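 also: 0% = DMSO-only wells with no growth and 100% = 10 µM 1-NA-PP1 full growth; inhibition rescues growth on 5-FOA so higher OD means more RAM inhibition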
# pCIP destab = p/CIP protein destabilization | Q05BA5 | AID 1984 | F442A p/CIP-EGFP cells, EGFP fluorescence, 16 h | decrease of EGFP signal, % at 10 µM | hit rate 0.01% among 290,000;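 active = EGFP signal decrease of at least 30% at 10 µM or well 3 SD below plate mean, unless failing retest; inactive = the rest, including hits failing retest or dose response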
# An asterisk follows results filed as active; nt = not tested or not shown.
SMILES,NCF1 inh,Dynein cargo inh,RAM inhibit,pCIP destab
CN(C)c1ccc(/C=C2\C(=O)NC(=O)N(Cc3ccc(F)cc3)C2=O)cc1,97*,0.3,nt,-12
CCN(CC)c1ccc(N=Cc2c(O)n(-c3cc(OC)ccc3OC)c(=O)[nH]c2=O)cc1,-29,0.53,2,-10
O=c1c2ccccc2[se]n1-c1ccccc1,85*,0.61,4,0
O=c1c2ccccc2nc(-c2ccccc2)n1-c1ccccc1,-4,-0.2,nt,-18
CCN1C(=O)/C(=C\c2ccc([N+](=O)[O-])s2)C(=O)NC1=S,-12,-4.7*,2,-3
C=C1C(=O)O[C@@H]2C[C@@H](C)[C@@H]3C4OC4C(=O)[C@@]3(C)[C@@H](O)[C@H]12 (some centres not stated),-1,-3.8*,nt,-36
CCC(C)N1C(=O)/C(=C\c2cc3c4c(c2)CCCN4CCC3)C(=O)NC1=S (configuration not stated),63*,-0.69,3,-6
O=C(Cn1cc(C(=O)c2ccccc2)c2ccccc21)NCc1ccco1,-7,-0.16,1,2
CCOc1cc(C2C(C#N)=C(N)Oc3c2c(=O)oc2ccccc32)ccc1OC(=O)c1cccs1 (configuration not stated),-12,0.71,8.9*,1
CCOC(=O)C(=CNc1ccc(C(O)(C(=O)OCC)C(F)(F)F)cc1C)C(=O)OCC (configuration not stated),2,0.73,8.7*,-19
N#CC1=C(N)Oc2c(c(=O)oc3ccccc23)C1c1cccnc1 (configuration not stated),-2,1.5,-1,0
c1ccc(-c2[nH]c[n+](CC3CO3)c2-c2ccccc2)cc1 (configuration not stated),31*,0.75,-1,-5
O=C(c1ccco1)c1cn(Cc2ccc(Cl)cc2)c2ccccc12,-10,-0.83,11*,-28
CCCC/C(C)=C/[C@@H](NP(=O)(c1ccccc1)c1ccccc1)c1ccccc1,1,-0.19,3,-11
CC(=O)c1cc(C#N)c(N2CCN(C)CC2)nc1C,5,0.35,0,-22
Nc1ccccc1C(=O)OCc1ccc([N+](=O)[O-])cc1,-5,-0.93,3,-1
COc1ccc(OC)c(NP(=O)(Oc2ccc(Cl)cc2)Oc2ccc(Cl)cc2)c1,-4,-0.09,11*,-2
c1ccc(-c2nc(N3CCOCC3)s[n+]2-c2ccccc2)cc1,41*,0.23,1,-1
COc1ccccc1OCCCn1cc(C(=O)c2ccco2)c2ccccc21,-8,-0.14,10*,-2
CC(=O)c1c(C)n(Cc2ccccc2Cl)c2ccc(O)cc12,115*,-0.27,2,-9
O=C1C2CCN(CC2)C1Cc1ccc(OCCOc2ccccc2)cc1 (configuration not stated),-5,0.84,3,4
C=C1C(=O)O[C@H]2[C@H]1[C@H](OC(=O)CC(=O)O[C@@H]1C[C@@H](C)[C@@H]3C=CC(=O)[C@@]3(C)[C@H]3OC(=O)C(=C)[C@H]13)C[C@@H](C)[C@H]1C=CC(=O)[C@]12C,-2,-3.3,nt,-2
COc1ccccc1OCC(=O)Nc1ccc(Cl)cc1C(=O)c1ccccc1,-2,2.2,6,-4
O=C(NC12CC3CC(CC(C3)C1)C2)OC1CN2CCC1CC2 (configuration not stated),-13,-0.074,nt,6
C=C1[C@@H](C)[C@H]2[C@H](Cc3ccccc3)NC(=O)[C@]23OC(=O)/C=C/[C@H](O)CCC[C@@H](C)C/C=C/[C@H]3[C@@H]1O,31*,nt,nt,-6
SMILES,NCF1 inh,Dynein cargo inh,RAM inhibit,pCIP destab
C=C1C(=O)O[C@@H]2C[C@@H](C)[C@@H]3C=CC(=O)[C@@]3(C)[C@@H](OC(=O)CC(=O)O[C@H]3[C@@H]4C(=C)C(=O)O[C@@H]4C[C@@H](C)[C@@H]4C=CC(=O)[C@]43C)[C@H]12,1,-4*,nt,-29
O=C1NC(=S)N(C2CC2)C(=O)/C1=C/c1ccc2c(c1)CCN2CCCCl,-18,-3.3,3,-10
CCCCCCCCCOc1ccc2[nH]cc(CCN)c2c1,92*,nt,nt,-1
CC1(C)N2CC3([N+](=O)[O-])CN1CC([N+](=O)[O-])(C2)C3,-3,-0.69,nt,5
CC(C)OCCCNC(=O)c1c(N)n(Cc2cccs2)c2nc3ccccc3nc12,-10,-0.28,9.3*,14
CNC(=S)N1CCN(CCN=Cc2c(O)n(-c3ccc(C)cc3)c(=S)[nH]c2=O)CC1,nt,nt,nt,4
CCC(C)N1C(=O)/C(=C\c2cnc(N(C)C)nc2)C(=O)NC1=S (configuration not stated),-6,-2.7,-2,-16
NC(=O)Cn1cc(C(=O)c2ccccc2)c2ccccc21,nt,nt,nt,9
CCOc1ccccc1OCC(=O)Nc1ccc(Cl)cc1C(=O)c1ccccc1,8,0.57,9.6*,1
O=P(NC(c1ccccc1)c1ccccc1)(Oc1ccccc1)Oc1ccccc1,-4,0.75,9.3*,-5
Cn1c(O)c(C=NCCN2CCOCC2)c(=O)[nH]c1=S,-34,-0.29,nt,4
Cn1c(O)c(C2=NNC(c3ccc(Cl)cc3)C2)c(=O)n(C)c1=O (configuration not stated),5,2.4,nt,-8
CN1C(=O)/C(=C\c2ccc(N3CCCCCC3)cc2)C(=O)NC1=S,14,-0.32,nt,-2
CN(C)c1ccc(C(=O)c2ccc(N(C)C)cc2)cc1,-9,-0.38,1,-13
CN(C)c1ccc(/C=C/[N+](=O)[O-])cc1,43*,-0.62,0,-10
O=C(c1ccc(-c2ccccc2)cc1)C1CCCN(Cc2ccn[nH]2)C1 (configuration not stated),-8,-0.19,1,3
CCOc1ccc(C2CC(c3c(O)n(C)c(=O)n(C)c3=O)=NN2)cc1 (configuration not stated),61*,-0.61,nt,2
O=c1[nH]c(O)c(/C=C2/C=CC(c3cc(Cl)ccc3Cl)=N2)c(=O)[nH]1,50*,3.2,nt,-24
COc1ccc(NP(=O)(Oc2ccc(Cl)cc2)Oc2ccc(Cl)cc2)cc1OC,-19,-0.57,9.5*,5
Cc1ccc(-n2c(O)c(/C=N/Nc3ccccc3)c(=O)[nH]c2=O)cc1C,40*,0.16,nt,-2
C=CCN1C(=O)/C(=C/c2ccc3c(c2)CCCN3CCC)C(=O)NC1=S,43*,-1.6,5,-11
CN(C(=O)Oc1ccc(C(=O)c2ccc(Cl)cc2)cc1)c1ccccc1,-12,0.12,8.4*,2
O=C1C2CCCC1C(N1CCCCC1)CC2 (configuration not stated),nt,nt,nt,-8
CCC(C)N1C(=O)/C(=C\c2ccc(N3CCCCCC3)cc2)C(=O)NC1=S (configuration not stated),56*,0.18,6,-14
CC(C)CCn1c(N)c(C(=O)NCc2cccs2)c2nc3ccccc3nc21,-22,3.6,6,-10
CCNC(=S)N1CCn2cccc2C1c1cccnc1 (configuration not stated),-4,0.28,1,-1
